Measurements: ChEMBL document CHEMBL2321722 (J Med Chem, 2013)

Columns and labels:
[1] = Dissociation constant, pKa of the compound at acidic pH by pressure-assisted capillary electrophoresis; format: physicochemical
Outline: (§1)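 Ionization constants from a high-throughput screen using pressure-assisted capillary electrophoresis with mass spectrometry detection; stated accuracy ±0.2 pKa units.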

Plasminogen [2] = biological target: T1, Plasminogen (Homo sapiens, UniProt P00747); assay: Inhibition of human Glu-plasminogen/fibrinogen interaction in HEPES buffer assessed as inhibition of lysis of thrombin-induced clot preincubated for 15 mins prior to thrombin addition measured for 15 hrs by clot-lysis buffer assay
T1 sequence (P00747 97-580 limits assumed): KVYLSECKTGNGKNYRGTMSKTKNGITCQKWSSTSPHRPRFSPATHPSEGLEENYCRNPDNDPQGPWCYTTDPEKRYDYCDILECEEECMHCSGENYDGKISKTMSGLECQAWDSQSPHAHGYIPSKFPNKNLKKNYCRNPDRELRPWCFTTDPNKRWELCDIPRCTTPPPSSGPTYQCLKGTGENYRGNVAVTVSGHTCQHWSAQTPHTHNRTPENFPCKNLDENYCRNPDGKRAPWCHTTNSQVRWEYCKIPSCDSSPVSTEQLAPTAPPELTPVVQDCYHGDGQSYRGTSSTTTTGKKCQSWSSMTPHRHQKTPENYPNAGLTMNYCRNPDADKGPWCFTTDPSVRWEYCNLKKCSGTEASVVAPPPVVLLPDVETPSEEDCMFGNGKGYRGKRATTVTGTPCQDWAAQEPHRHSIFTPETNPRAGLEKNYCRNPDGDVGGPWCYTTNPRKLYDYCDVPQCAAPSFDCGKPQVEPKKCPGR
T1 sequence (P00747 581-810 limits assumed): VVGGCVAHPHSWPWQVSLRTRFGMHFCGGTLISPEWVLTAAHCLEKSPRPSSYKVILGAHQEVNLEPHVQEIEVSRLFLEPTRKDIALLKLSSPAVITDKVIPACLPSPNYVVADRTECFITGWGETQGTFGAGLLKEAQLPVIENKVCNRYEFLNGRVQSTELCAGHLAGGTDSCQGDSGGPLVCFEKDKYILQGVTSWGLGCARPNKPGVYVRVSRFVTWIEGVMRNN

[3] = Dissociation constant, pKa of the compound at basic pH by pressure-assisted capillary electrophoresis; format: physicochemical; outline: as §1
Plasminogen [4] = biological target: T1, Plasminogen; assay: Inhibition of plasminogen/fibrinogen interaction in pooled citreated human platelet-poor plasma assessed as inhibition of lysis of CaCl2/t-PA-induced clot by microtiter plate analysis; format: cell-free
[5] = Lipophilicity, log D of the compound; format: physicochemical; settings: octanol/water
[6] = Apparent permeability from apical to basolateral side in human Caco2 cells at pH 6.5 by LC/MS analysis; format: ADME, cell-based; settings: Caco-2, pH 6.5

SMILES	pKa [1]	IC50 (Plasminogen [2]) [µM]	pKa [3]	IC50 (Plasminogen [4]) [µM]	logD [5]	Papp A→B [6] [×10⁻⁶ cm/s]
C1CC(c2nnn[nH]2)CCN1	4.3	> 100	10.7	> 100	–	–
Oc1cc(C2CCNCC2)on1	4	–	10.5	–	< 0	–
NC[C@H]1CC[C@H](C(=O)O)CC1 [TRANEXAMIC ACID]	4.1	–	9.7	–	–	7.83
